Series [1] in a line: AUC in Sprague-Dawley rat at 5 mg/kg, iv measured up to 24 hrs by LC-MS/MS analysis. Set-up: route intravenous, dose 5 mg/kg, time <=24. It is filed as ADME, organism-based. The following applies: in vivo.
The subject of series [2] is HL-60. In words: Growth inhibition human HL-60 cells after 72 hrs by resazurin or MTT assay. Format: functional. The method in brief: (§1)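 Tumour cell lines kept in RPMI-1640, DMEM or MEM with 10% FBS at 37 °C, 5% CO2, mycoplasma-free. Exposure lasted 72 h. Viability was read by MTT for adherent solid-tumour lines and by resazurin for suspension leukaemia lines. GI50 came from nonlinear regression, given as mean ± standard deviation of at least two replicates unless stated otherwise.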
For orientation: Resazurin is reduced to fluorescent resorufin, in cell work by metabolically active cells.

The test system of series [3] is THP-1. Put plainly: Growth inhibition human THP1 cells after 72 hrs by resazurin or MTT assay. Format: functional. The method in brief: as §1
The test system of series [4] is KG-1. In words: Growth inhibition human KG-1 cells after 72 hrs by resazurin or MTT assay. Format: functional. The method in brief: as §1
Series [5] is described as follows: Tmax in Sprague-Dawley rat at 20 mg/kg, po measured up to 24 hrs by LC-MS/MS analysis. It is filed as ADME, organism-based. The conditions noted are these: in vivo.
The nature of series [6]: Toxicity in BALB/c mouse assessed as increase in dead splenocytes at 70 mg/kg, po administered once daily for 7 days and measured on day 15 by flow cytometric analysis. It is filed as organism-based. The conditions noted are these: in vivo, 168 h, time 7 day.
The test system of series [7] is MDA-MB-231. In words: Growth inhibition human MDA-MB-231 cells after 72 hrs by resazurin or MTT assay. It is filed as functional. The method in brief: as §1
A short description of series [8]: Effect on total STAT1 level in human MV4-11 cells at 1 to 5 times of GI50 concentration after 2 hrs by Western blot analysis. It is filed as ADME, cell-based. The conditions noted are these: mv4-11, 2 h. For orientation: Immunoblotting shows a protein as a band on a membrane.
A short description of series [9]: Toxicity in BALB/c mouse assessed as interstitial pneumonitis in lung at 70 mg/kg, po administered once daily for 7 days and measured on day 15. Format: organism-based. The conditions noted are these: in vivo, 168 h, time 7 day.
Series [10] is described as follows: Cmax in Sprague-Dawley rat at 20 mg/kg, po measured up to 24 hrs by LC-MS/MS analysis. Format: ADME, organism-based. The conditions noted are these: in vivo. Set-up: route oral, dose 20 mg/kg, time <=24.
Series [11] in a line: Cmax in Sprague-Dawley rat at 5 mg/kg, iv measured up to 24 hrs by LC-MS/MS analysis. Format: ADME, organism-based. Details: route intravenous, dose 5 mg/kg, time <=24. The following applies: in vivo.
A short description of series [12]: Toxicity in BALB/c mouse assessed as granulocytes at 70 mg/kg, po administered once daily for 7 days and measured on day 15 by flow cytometric analysis. Format: organism-based. The following applies: in vivo, 168 h, time 7 day.
Series [13] can be described thus: Toxicity in BALB/c mouse assessed as vasculitis in blood vessels at 70 mg/kg, po administered once daily for 7 days and measured on day 15. It is filed as organism-based. The conditions noted are these: in vivo, 168 h, time 7 day.
Series [14] concerns T47D. In words: Growth inhibition human T47D cells after 72 hrs by resazurin or MTT assay. It is filed as functional. A digest of the protocol: as §1
Series [15] in a line: AUC in BALB/c mouse at 2 mg/kg, iv measured up to 24 hrs by LC-MS/MS analysis. The conditions noted are these: in vivo.
Series [16] deals with CDK3/Cyclin E (Homo sapiens) (UniProt P24864+Q00526). In words: Inhibition of CDK3/cyclin-E (unknown origin) at 1 uM. Format: protein-complex assay. A digest of the protocol:
(§2)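 Residual activity of each kinase with compound at 1 µM, measured in a contracted radioisotope-based kinase profiling assay and expressed as % kinase activity remaining.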

The target in series [17] is Cyclin-dependent kinase 4/cyclin D1 (Homo sapiens) (UniProt P11802+P24385). In words: Inhibition of CDK4/cyclin-D1 (unknown origin) at 1 uM. It is filed as protein-complex assay. The method in brief: as §2
Series [18] addresses CDK9/cyclin T1 (Homo sapiens) (UniProt O60563+P50750). Put plainly: Inhibition of CDK9/Cyclin T1 (unknown origin) at 1 uM relative to control. It is filed as protein-complex assay. A digest of the protocol:
as §2

The nature of series [19]: Toxicity in BALB/c mouse assessed as loss of ground substance at 70 mg/kg, po administered once daily for 7 days and measured on day 15. Format: organism-based. The following applies: in vivo, 168 h, time 7 day.
The subject of series [20] is Glycogen synthase kinase-3 alpha (Homo sapiens), P49840 [UNDEFINED MUTATION]. Put plainly: Inhibition of human GSKalpha S449A mutant (2 to 3nd residues) at 1 uM using YRRAAVPPSPSLSRHSSPHQS(p) EDEEE as substrate incubated for 40 mins in presence of [gamma-33P]-ATP by scintillation counting method relative to control. The method in brief: (§3)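 Single-point screen of residual kinase activity (%) at 1 µM compound. Run as a contract radiometric [γ-33P]-ATP kinase assay, either the KinaseProfiler service or the HotSpot assay. ATP was set at the experimentally determined Km(ATP) of each kinase.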

Series [21] can be described thus: Tmax in BALB/c mouse at 2 mg/kg, iv measured up to 24 hrs by LC-MS/MS analysis. The following applies: in vivo.
Series [22] is described as follows: AUC in BALB/c mouse at 10 mg/kg, po measured up to 24 hrs by LC-MS/MS analysis. The conditions noted are these: in vivo.
A short description of series [23]: Volume of distribution at steady state in BALB/c mouse at 2 mg/kg, iv measured up to 24 hrs by LC-MS/MS analysis. The following applies: in vivo, read-out: Vdss.
A short description of series [24]: Inhibition of CYP4501A in human liver microsomes using ethoxyresorufin O-deethylation as substrate by LC-MS/MS analysis. (In general: Liver microsomes are vesicles of endoplasmic reticulum, rich in cytochrome P450 enzymes.)
Series [25] has as its target Protein kinase C theta type (Homo sapiens, UniProt Q04759). Put plainly: Inhibition of human full length PKCtheta at 1 uM using histone H1 as substrate incubated for 40 mins in presence of [gamma-33P]-ATP by scintillation counting method relative to control. The method in brief: as §3
The nature of series [26]: Tmax in BALB/c mouse at 10 mg/kg, po measured up to 24 hrs by LC-MS/MS analysis. The conditions noted are these: in vivo.
Series [27] has as its target Cyclin-dependent kinase 1/cyclin B1 (Homo sapiens) (UniProt P06493+P14635). Put plainly: Inhibition of CDK1/cyclin-B (unknown origin) at 1 uM relative to control. It is filed as protein-complex assay. A digest of the protocol: as §2
The target of series [28] is CDK9/cyclin T1 (Homo sapiens, UniProt P50750). In words: Inhibition of CDK9/Cyclin T1 (unknown origin). It is filed as protein-complex assay. The method in brief: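 IC50 measured in a contracted radiometric kinase assay with ATP at the experimentally determined Km(ATP) of each kinase. Apparent Ki was derived by Cheng-Prusoff: Ki = IC50/(1+[ATP]/Km(ATP)).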
A short description of series [29]: Cmax in BALB/c mouse at 10 mg/kg, po measured up to 24 hrs by LC-MS/MS analysis. The following applies: in vivo.
Series [30] addresses Cyclin-dependent kinase 5/CDK5 activator 1 (Homo sapiens) (UniProt Q00535+Q15078). In words: Inhibition of CDK5/p25 (unknown origin) at 1 uM. It is filed as protein-complex assay. A digest of the protocol: as §2
In series [31] the target is CDK2/Cyclin A2 (Homo sapiens) (UniProt P24941+P20248). In words: Inhibition of CDK2/cyclin-A (unknown origin) at 1 uM. Format: protein-complex assay. The method in brief:
as §2

Series [32] can be described thus: Dissociation constant, pKa of the compound by UV spectrometric titration method. It is filed as physicochemical.
Series [33] in a line: Cmax in BALB/c mouse at 2 mg/kg, iv measured up to 24 hrs by LC-MS/MS analysis. The following applies: in vivo.
Series [34] has as its target CDK7/Cyclin H/MNAT1 (Homo sapiens) (UniProt P51946+P50613+P51948). In words: Inhibition of CDK7/cyclin H/MNAT1 (unknown origin) at 1 uM. It is filed as protein-complex assay. A digest of the protocol:
as §2

This is an account of results in ChEMBL document CHEMBL4732199, “Potent and orally bioavailable CDK8 inhibitors: Design, synthesis, structure-activity relationship analysis and biological evaluation” (Eur J Med Chem, 2021).

Activity calls are given as the source filed them. The rule behind the calls is not given here. A value given as a limit tells only on which side of the number the result lay.

Chain of Cyclin-dependent kinase 1/cyclin B1 (Homo sapiens) (P06493 whole entry, looked up): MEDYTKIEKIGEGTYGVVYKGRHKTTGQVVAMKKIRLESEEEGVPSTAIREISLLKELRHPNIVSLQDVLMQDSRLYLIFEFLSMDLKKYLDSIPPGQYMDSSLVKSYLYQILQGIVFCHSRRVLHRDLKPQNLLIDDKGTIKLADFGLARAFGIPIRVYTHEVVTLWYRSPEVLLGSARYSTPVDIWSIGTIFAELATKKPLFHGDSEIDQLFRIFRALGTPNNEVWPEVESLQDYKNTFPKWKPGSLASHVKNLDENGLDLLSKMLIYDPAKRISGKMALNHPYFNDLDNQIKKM
Chain of Cyclin-dependent kinase 1/cyclin B1 (Homo sapiens) (P14635 whole entry, looked up): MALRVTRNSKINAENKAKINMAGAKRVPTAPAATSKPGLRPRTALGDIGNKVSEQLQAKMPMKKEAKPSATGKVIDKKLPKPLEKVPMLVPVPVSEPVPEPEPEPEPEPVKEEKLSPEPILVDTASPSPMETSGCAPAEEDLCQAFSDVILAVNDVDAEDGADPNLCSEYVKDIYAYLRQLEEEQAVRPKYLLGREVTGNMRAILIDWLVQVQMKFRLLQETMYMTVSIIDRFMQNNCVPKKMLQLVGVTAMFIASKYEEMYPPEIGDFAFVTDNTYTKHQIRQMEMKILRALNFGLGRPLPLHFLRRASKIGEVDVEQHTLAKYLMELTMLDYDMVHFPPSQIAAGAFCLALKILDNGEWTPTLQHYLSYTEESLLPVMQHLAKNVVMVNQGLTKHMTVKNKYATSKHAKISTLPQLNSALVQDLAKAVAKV
Chain of CDK3/Cyclin E (Homo sapiens) (P24864 whole entry, looked up): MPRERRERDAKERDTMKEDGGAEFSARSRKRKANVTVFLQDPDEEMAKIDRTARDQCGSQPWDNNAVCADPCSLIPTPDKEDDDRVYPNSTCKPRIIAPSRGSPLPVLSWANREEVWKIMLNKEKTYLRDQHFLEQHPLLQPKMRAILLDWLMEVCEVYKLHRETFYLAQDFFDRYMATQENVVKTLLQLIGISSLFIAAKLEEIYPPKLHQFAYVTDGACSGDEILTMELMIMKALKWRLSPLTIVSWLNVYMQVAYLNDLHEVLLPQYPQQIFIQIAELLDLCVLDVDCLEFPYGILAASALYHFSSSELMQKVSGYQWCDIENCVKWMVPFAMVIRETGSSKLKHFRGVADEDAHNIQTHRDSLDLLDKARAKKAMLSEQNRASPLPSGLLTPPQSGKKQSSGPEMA
Chain of CDK3/Cyclin E (Homo sapiens) (Q00526 whole entry, looked up): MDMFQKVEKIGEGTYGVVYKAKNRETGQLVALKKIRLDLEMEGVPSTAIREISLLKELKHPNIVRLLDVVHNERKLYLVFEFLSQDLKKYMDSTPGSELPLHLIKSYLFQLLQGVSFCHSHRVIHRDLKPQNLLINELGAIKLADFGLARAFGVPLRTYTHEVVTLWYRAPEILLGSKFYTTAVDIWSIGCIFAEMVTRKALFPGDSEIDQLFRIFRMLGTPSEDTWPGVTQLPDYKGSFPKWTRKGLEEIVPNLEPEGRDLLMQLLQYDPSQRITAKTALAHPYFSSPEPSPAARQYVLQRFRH
Chain of CDK9/cyclin T1 (O60563 whole entry): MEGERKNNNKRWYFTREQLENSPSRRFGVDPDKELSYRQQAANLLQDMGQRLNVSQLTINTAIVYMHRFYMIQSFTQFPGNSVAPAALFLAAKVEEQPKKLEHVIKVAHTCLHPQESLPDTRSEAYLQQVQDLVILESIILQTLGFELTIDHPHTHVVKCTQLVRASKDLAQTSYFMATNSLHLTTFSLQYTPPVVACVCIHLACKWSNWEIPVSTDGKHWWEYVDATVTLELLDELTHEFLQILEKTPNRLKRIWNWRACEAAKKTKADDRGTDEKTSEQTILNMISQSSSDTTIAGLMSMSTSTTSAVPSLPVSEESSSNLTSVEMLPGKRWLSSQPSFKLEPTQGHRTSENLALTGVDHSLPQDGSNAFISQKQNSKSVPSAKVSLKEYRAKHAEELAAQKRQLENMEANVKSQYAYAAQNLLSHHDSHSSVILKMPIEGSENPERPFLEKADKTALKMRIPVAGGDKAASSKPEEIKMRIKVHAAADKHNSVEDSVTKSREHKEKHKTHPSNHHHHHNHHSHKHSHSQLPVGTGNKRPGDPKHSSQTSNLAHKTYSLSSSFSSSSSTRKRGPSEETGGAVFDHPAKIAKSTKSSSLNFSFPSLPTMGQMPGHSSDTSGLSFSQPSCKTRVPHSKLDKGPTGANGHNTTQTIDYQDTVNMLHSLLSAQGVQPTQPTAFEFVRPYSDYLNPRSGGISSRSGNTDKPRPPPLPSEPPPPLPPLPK
Chain of CDK9/cyclin T1 (P50750 whole entry): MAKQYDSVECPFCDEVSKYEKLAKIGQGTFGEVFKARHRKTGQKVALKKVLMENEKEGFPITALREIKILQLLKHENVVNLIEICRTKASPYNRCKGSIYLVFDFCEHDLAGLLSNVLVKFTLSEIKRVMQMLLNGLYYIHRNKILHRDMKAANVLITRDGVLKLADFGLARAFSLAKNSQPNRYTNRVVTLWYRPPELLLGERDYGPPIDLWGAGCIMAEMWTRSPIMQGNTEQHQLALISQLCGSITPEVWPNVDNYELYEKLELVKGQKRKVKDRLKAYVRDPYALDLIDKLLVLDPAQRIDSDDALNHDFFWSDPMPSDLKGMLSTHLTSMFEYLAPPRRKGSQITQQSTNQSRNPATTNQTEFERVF
Chain of Glycogen synthase kinase-3 alpha (Homo sapiens), P49840 [UNDEFINED MUTATION] (P49840 whole entry, looked up, stated change not applied): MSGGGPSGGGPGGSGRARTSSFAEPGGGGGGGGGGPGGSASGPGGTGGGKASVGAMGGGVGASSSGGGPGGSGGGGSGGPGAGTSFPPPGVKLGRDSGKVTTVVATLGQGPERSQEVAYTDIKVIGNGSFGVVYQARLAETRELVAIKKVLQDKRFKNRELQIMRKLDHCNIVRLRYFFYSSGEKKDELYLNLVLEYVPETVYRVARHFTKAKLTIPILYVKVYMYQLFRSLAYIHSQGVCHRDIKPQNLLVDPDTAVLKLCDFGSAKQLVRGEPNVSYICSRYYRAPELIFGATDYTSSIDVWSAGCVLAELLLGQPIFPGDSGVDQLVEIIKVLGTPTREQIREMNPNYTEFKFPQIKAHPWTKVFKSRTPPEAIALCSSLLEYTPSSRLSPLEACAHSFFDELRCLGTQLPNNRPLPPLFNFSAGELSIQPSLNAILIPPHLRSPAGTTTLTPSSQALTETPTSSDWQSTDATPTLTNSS
Chain of Cyclin-dependent kinase 5/CDK5 activator 1 (Homo sapiens) (Q00535 whole entry): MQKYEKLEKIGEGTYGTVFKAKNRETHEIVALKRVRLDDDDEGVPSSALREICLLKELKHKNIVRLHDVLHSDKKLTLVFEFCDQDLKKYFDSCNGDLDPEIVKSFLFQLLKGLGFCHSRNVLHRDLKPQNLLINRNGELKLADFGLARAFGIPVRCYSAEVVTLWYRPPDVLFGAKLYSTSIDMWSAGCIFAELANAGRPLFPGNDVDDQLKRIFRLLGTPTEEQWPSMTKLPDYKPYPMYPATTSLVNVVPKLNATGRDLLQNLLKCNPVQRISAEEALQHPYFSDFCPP
Chain of Cyclin-dependent kinase 5/CDK5 activator 1 (Homo sapiens) (Q15078 99-307 partner limits assumed): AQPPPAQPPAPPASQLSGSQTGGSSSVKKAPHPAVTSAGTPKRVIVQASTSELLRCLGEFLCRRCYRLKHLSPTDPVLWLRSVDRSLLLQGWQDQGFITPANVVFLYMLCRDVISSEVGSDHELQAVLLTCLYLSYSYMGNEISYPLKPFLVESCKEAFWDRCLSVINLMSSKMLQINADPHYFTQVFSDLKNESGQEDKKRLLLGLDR
Chain of Protein kinase C theta type (Q04759 whole entry, looked up): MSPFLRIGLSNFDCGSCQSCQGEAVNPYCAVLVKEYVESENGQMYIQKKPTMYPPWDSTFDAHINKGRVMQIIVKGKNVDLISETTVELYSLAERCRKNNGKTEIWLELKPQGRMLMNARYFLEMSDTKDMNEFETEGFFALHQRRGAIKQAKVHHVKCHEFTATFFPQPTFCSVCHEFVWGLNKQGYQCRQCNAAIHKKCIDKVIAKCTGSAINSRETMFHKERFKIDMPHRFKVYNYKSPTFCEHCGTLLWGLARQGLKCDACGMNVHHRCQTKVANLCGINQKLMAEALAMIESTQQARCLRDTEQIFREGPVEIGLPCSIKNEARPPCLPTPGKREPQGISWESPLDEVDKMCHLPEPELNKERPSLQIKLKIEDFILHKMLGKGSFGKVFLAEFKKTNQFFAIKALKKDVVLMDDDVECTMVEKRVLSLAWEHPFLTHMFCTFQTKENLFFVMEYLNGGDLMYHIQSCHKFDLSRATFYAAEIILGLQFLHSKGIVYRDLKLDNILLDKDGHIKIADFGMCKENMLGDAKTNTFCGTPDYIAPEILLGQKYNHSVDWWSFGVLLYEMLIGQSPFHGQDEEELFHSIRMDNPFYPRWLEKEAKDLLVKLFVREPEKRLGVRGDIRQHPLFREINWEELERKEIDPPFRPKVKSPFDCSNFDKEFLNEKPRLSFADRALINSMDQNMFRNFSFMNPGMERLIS

Take `Cn1cc(-c2ccc(-c3cncc(Cl)c3N3CCC4(CCNC4=O)CC3)cc2)cn1`: in series [1], the area under the curve (AUC) at 24 h stood at 10.5 µM·h. In addition, the 50% growth inhibitory concentration (GI50) in series [2] is above 50 µM; in series [3], above 50 µM; in [4], 19.98 µM; in series [7] it was 29.9 µM; in series [14], 15.1 µM. The Tmax in series [5] was determined as 79.8 min. For the same compound, the Activity result in series [6] is reported as “Non-Toxic”; in [8], “Non-Toxic”; in series [9], “Toxic”; in [12], “Non-Toxic”; in [13], “Toxic”. In addition, the results for the Cmax in [10] and in series [11] were 4.06 µM and 10.6 µM, respectively.
Turning to `O=C1NCCC12CCN(c1c(Cl)cncc1-c1cc3ccccc3o1)CC2`, the AUC at 24 h was 1.39 µM·h in series [15], 9.7 µM·h in [1] and 2.3 µM·h in [22]. In addition, the inhibition entry in series [16], in series [17], in series [30], in series [31] and in series [34] was “inactive” each time. Besides, the GI50 was 35.3 µM in [2]; above 50 µM in series [3]; 7.13 µM in series [4]; 40.7 µM in series [7]; 16.2 µM in series [14]. Further, the inhibition in [18], in [20], in series [25] and in [27] was above 50% each time. Besides, the Activity result in series [19] is “Toxic”; in series [6], “Non-Toxic”; in series [8], “Non-Toxic”; in series [9], “Non-Toxic”; in [12], “Non-Toxic”; in series [13] it was “Non-Toxic”. In addition, the time of peak concentration (Tmax) in series [5] worked out at 165 min; in [21], 2.4 min; in [26] it was 25.2 min. In [23], the Vd was 1.99 L/kg. The concentration for half-maximal inhibition (IC50) in series [24] was found to be 7.7 µM. Further, the Ki in series [28] is 1.77 µM. The Cmax in series [29] is 5.01 µM; in [10], 2.77 µM; in series [11], 14.4 µM; in series [33], 3.44 µM. Further, the pKa in [32] was 4.9.

What is called AUC is the area under the concentration-time curve, a measure of exposure. As usually defined, the GI50 is the concentration giving 50% growth inhibition. High values mean lower sensitivity of the cells, low ones greater sensitivity of the cells. As usually defined, the Tmax is the time at which the peak concentration occurs. The Cmax is the highest concentration seen after dosing. As a reminder, the inhibition is the percentage by which the read-out fell short of the control. What is called IC50 is the concentration needed to halve the response being measured. In general, Ki refers to a measure of affinity in units of concentration, obtained from inhibition or displacement. Low values mean a stronger hold on the target, high ones a looser hold on the target. As usually defined, the pKa is the negative logarithm of the acid dissociation constant. A lower pKa goes with a stronger acid or weaker base.
